ChEMBL document CHEMBL1123779, “Modifications of primaquine as antimalarials. 4. 5-Alkoxy derivatives of primaquine” (J Med Chem, 1987)

What was measured:
[1] = test system: Plasmodium cynomolgi; experiment: Cures in Plasmodium cynomolgi infected Rhesus monkeys (Macaca mulatta) on 0.316 mg/kg/day after 7 days; cured 0 of 2; type: functional
[2] = test system: Plasmodium cynomolgi; experiment: Cures in Plasmodium cynomolgi infected Rhesus monkeys (Macaca mulatta) on 1 mg/kg/day after 7 days; cured 1 of 1; type: functional
[3] = test system: Plasmodium cynomolgi; experiment: Cures in Plasmodium cynomolgi infected Rhesus monkeys (Macaca mulatta) on 10.0 mg/kg/day after 7 days; type: functional, organism-based
[4] = test system: Plasmodium cynomolgi; experiment: Cures in Plasmodium cynomolgi infected Rhesus monkeys (Macaca mulatta) on 0.1 mg/kg/day after 7 days (x7); cured 0 of 2; type: functional
[5] = test system: Mus musculus; experiment: Suppressive blood schizonticidal antimalarial activity evaluated in the trophozoite-induced Plasmodium berghei infection in mice (Mus musculus) at a dose 10 mg/kg given as no. of cures; type: functional
Procedure, shortened: (§1)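 Run at the Rane Laboratory with blood-induced P. berghei infections in mice, five animals per group. A cure is a mouse surviving to 60 days postinfection. Deaths before day 6 are recorded separately as toxic deaths. Activity is scored from the increase in mean survival time over untreated controls, and counts as active when treated MST is more than twice control MST.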

[6] = test system: Mus musculus; experiment: Suppressive blood schizonticidal antimalarial activity evaluated in the trophozoite-induced Plasmodium berghei infection in mice (Mus musculus) at a dose 160 mg/kg given as no. of cures; type: functional; procedure, shortened: as §1
[7] = test system: Mus musculus; experiment: Suppressive blood schizonticidal antimalarial activity evaluated in the trophozoite-induced Plasmodium berghei infection in mice (Mus musculus) at a dose 20 mg/kg given as no. of cures; type: functional; procedure, shortened: as §1
[8] = test system: Mus musculus; experiment: Suppressive blood schizonticidal antimalarial activity evaluated in the trophozoite-induced Plasmodium berghei infection in mice (Mus musculus) at a dose 320 mg/kg given as number of cures; type: functional; procedure, shortened: as §1
[9] = test system: Plasmodium berghei; experiment: Blood schizonticidal activity in trophozoite-induced Plasmodium berghei infected mice (Mus musculus) at 40 mg/kg; numbers cured; type: functional; procedure, shortened: as §1
[10] = test system: Mus musculus; experiment: Suppressive blood schizonticidal antimalarial activity evaluated in the trophozoite-induced Plasmodium berghei infection in mice (Mus musculus) at a dose 640 mg/kg given as no. of cures; type: functional; procedure, shortened: as §1
[11] = test system: Mus musculus; experiment: Suppressive blood schizonticidal antimalarial activity evaluated in the trophozoite-induced Plasmodium berghei infection in mice (Mus musculus) at a dose 80 mg/kg given as no. of cures; type: functional; procedure, shortened: as §1
[12] = test system: Mus musculus; experiment: Suppressive blood schizonticidal antimalarial activity evaluated in the trophozoite-induced Plasmodium berghei infection in mice (Mus musculus) at a dose 2.5 mg/kg; type: functional
Procedure, shortened: (§2)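 Run at the Rane Laboratory in mice infected with blood-induced P. berghei, five animals per group. Activity is the increase in mean survival time over untreated infected controls. A compound counts as active when treated-group MST is more than twice the control MST. Cures are mice surviving at 60 days postinfection.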

[13] = test system: Mus musculus; experiment: Suppressive blood schizonticidal antimalarial activity evaluated in the trophozoite-induced Plasmodium berghei infection in mice (Mus musculus) at a dose 5 mg/kg; type: functional; parameters: unit not given beside the values; procedure, shortened: as §2
[14] = test system: Plasmodium cynomolgi; experiment: Cures in Plasmodium cynomolgi infected Rhesus monkeys (Macaca mulatta) on 1 mg/kg/day after 7 days; cured 0 of 1; type: functional
[15] = test system: Plasmodium cynomolgi; experiment: Cures in Plasmodium cynomolgi infected Rhesus monkeys (Macaca mulatta) on 0.1 mg/kg/day after 7 days; cured 0 of 1; type: functional
[16] = test system: Mus musculus; experiment: Suppressive blood schizonticidal antimalarial activity evaluated in the trophozoite-induced Plasmodium berghei infection in mice (Mus musculus) at a dose 160 mg/kg given as no. of toxic deaths; type: functional
Procedure, shortened: (§3)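 Rane Laboratory mouse test with blood-induced P. berghei infection, five mice per group. Toxic deaths are deaths occurring before the 6th day postinfection.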

[17] = test system: Mus musculus; experiment: Suppressive blood schizonticidal antimalarial activity evaluated in the trophozoite-induced Plasmodium berghei infection in mice (Mus musculus) at a dose 320 mg/kg given as no. of toxic deaths; type: functional; procedure, shortened: as §3
[18] = test system: Plasmodium berghei; experiment: Suppressive blood schizonticidal antimalarial activity evaluated in the trophozoite-induced Plasmodium berghei infection in mice (Mus musculus) at a dose 640 mg/kg given as number of toxic deaths; type: toxicity, organism-based; parameters: dose 640 mg/kg; details: in vivo; procedure, shortened: as §3
[19] = test system: Plasmodium berghei; experiment: Blood schizonticidal antimalarial activity in the trophozoite-induced Plasmodium berghei infection in mice (Mus musculus) at 20 mg/kg; type: functional; parameters: unit not given beside the values; procedure, shortened: as §2
[20] = test system: Mus musculus; experiment: Suppressive blood schizonticidal antimalarial activity evaluated in the trophozoite-induced Plasmodium berghei infection in mice (Mus musculus) at a dose 5 mg/kg given as no. of cures; type: functional; procedure, shortened: as §1
[21] = test system: Mus musculus; experiment: Suppressive blood schizonticidal antimalarial activity evaluated in the trophozoite-induced Plasmodium berghei infection in mice (Mus musculus) at a dose 80 mg/kg given as no. of toxic deaths; type: functional; procedure, shortened: as §3
[22] = test system: Mus musculus; experiment: Suppressive blood schizonticidal antimalarial activity evaluated in the trophozoite-induced Plasmodium berghei infection in mice (Mus musculus) at a dose 10 mg/kg; type: functional; procedure, shortened: as §2
[23] = test system: Plasmodium cynomolgi; experiment: Cures in Plasmodium cynomolgi infected Rhesus monkeys (Macaca mulatta) on 10.0 mg/kg/day after 7 days; cured 1 of 1; type: functional
[24] = test system: Mus musculus; experiment: Suppressive blood schizonticidal antimalarial activity evaluated in the trophozoite-induced Plasmodium berghei infection in mice (Mus musculus) at a dose 320 mg/kg; type: functional; procedure, shortened: as §2
[25] = test system: Mus musculus; experiment: Suppressive blood schizonticidal antimalarial activity evaluated in the trophozoite-induced Plasmodium berghei infection in mice (Mus musculus) at a dose 160 mg/kg; type: functional; procedure, shortened: as §2
[26] = test system: Mus musculus; experiment: Suppressive blood schizonticidal antimalarial activity evaluated in the trophozoite-induced Plasmodium berghei infection in mice (Mus musculus) at a dose 40 mg/kg; type: functional; parameters: unit not given beside the values; procedure, shortened: as §2
[27] = test system: Mus musculus; experiment: Suppressive blood schizonticidal antimalarial activity evaluated in the trophozoite-induced Plasmodium berghei infection in mice (Mus musculus) at a dose 80 mg/kg; type: functional; parameters: unit not given beside the values; procedure, shortened: as §2
[28] = test system: Plasmodium cynomolgi; experiment: Cures in Plasmodium cynomolgi infected Rhesus monkeys (Macaca mulatta) on 1 mg/kg/day after 7 days; cured 2 of 2; type: functional
[29] = test system: Plasmodium cynomolgi; experiment: Cures in Plasmodium cynomolgi infected Rhesus monkeys (Macaca mulatta) on 0.316 mg/kg/day after 7 days; cured 0 of 1; type: functional
[30] = test system: Plasmodium cynomolgi; experiment: Cures in Plasmodium cynomolgi infected Rhesus monkeys (Macaca mulatta) on 0.316 mg/kg/day after 7 days; cures 2 of 2; type: functional

Row | SMILES | Cures/no. of animals [2] | Cures/no. of animals [4] | Cures [7] | Cures [9] | Cures [11] | Delta MST [12] | Delta MST [13] | Toxic deaths [16] | Toxic deaths [17] | Toxic deaths [18] | Delta MST [19] | Delta MST [22] | Delta MST [26] | further results
1 | CCCCCCCCCOc1c(OC)cc(NC(C)CCCN)c2nccc(C)c12 (centres undefined) | 1 | 0 | 3 | 5 | 5 | 7.9 | 9.7 | – | – | – | – | – | – | Cures/no. of animals [1]: 0; Cures/no. of animals [3]: Toxic; Cures [5]: 2; Cures [6]: 4; Cures [8]: 4; Cures [10]: 4
2 | CCCC(CC)Oc1c(OC)cc(NC(C)CCCN)c2ncc(C)cc12 (centres undefined) | – | – | – | 1 | 1 | – | – | 4 | 5 | 5 | 5.3 | – | – | Cures/no. of animals [14]: 0; Cures/no. of animals [15]: 0
3 | COc1cc(NC(C)CCCN)c2nccc(C)c2c1OCCCCOc1ccccc1 (centres undefined) | – | 0 | 5 | 5 | – | 8 | – | 5 | 5 | 5 | – | 10.2 | – | Cures [20]: 1; Toxic deaths [21]: 5
4 | CCCCCCCCCCOc1c(OC)cc(NC(C)CCCN)c2ncccc12 (centres undefined) | – | – | – | – | – | – | – | – | – | – | 0.1 | – | 0.1 | Cures/no. of animals [14]: 0; Cures/no. of animals [23]: 1; Cures [10]: 2; Delta MST [24]: 9.3; Delta MST [25]: 5.7; Delta MST [27]: 2.9
5 | CCCCCCCCOc1c(OC)cc(NC(C)CCCN)c2ncccc12 (centres undefined) | – | 0 | – | – | – | – | – | – | – | 1 | 2.9 | – | 6.7 | Cures/no. of animals [28]: 2; Delta MST [24]: 6.3; Delta MST [25]: 12.1; Delta MST [27]: 8.1; Cures/no. of animals [29]: 0
6 | COc1cc(NC(C)CCCN)c2nccc(C)c2c1OCCCCCCOc1ccccc1 (centres undefined) | 1 | – | 4 | 5 | 4 | – | 7.3 | – | 2 | 2 | – | – | – | Cures/no. of animals [1]: 0; Cures/no. of animals [15]: 0; Cures [5]: 2; Cures [6]: 2
7 | CCCCCCCCOc1c(OC)cc(NC(C)CCCN)c2nccc(C)c12 (centres undefined) | 1 | – | 5 | 5 | 5 | 7.8 | 12 | – | – | 2 | – | – | – | Cures/no. of animals [3]: Toxic; Cures [5]: 5; Cures [6]: 2; Delta MST [24]: 0.4; Cures/no. of animals [29]: 0
8 | CCCCC(C)Oc1c(OC)cc(NC(C)CCCN)c2ncc(C)cc12 (centres undefined) | 1 | – | 2 | 3 | 1 | – | – | 5 | 5 | 5 | – | 6.1 | – | –
9 | CCOc1c(OC)cc(NC(C)CCCN)c2ncccc12 (centres undefined) | – | – | – | – | – | – | – | 3 | – | 5 | – | – | 0.3 | –
10 | CCCCCCCCCCCCOc1c(OC)cc(NC(C)CCCN)c2nccc(C)c12 (centres undefined) | – | – | – | – | – | – | – | – | – | – | 3.2 | 2 | 6.4 | Cures/no. of animals [14]: 0; Cures/no. of animals [15]: 0; Cures [6]: 4; Cures [8]: 5; Cures [10]: 5; Delta MST [27]: 7.6
11 | COc1cc(NC(C)CCCN)c2nccc(C)c2c1OC1CCCC1 (centres undefined) | – | 0 | 1 | 2 | 1 | 6.1 | 6.9 | 5 | 5 | 5 | – | 6.9 | – | Cures/no. of animals [30]: 2; Cures/no. of animals [28]: 2; Cures/no. of animals [3]: Toxic
12 | CCCCOc1c(OC)cc(NC(C)CCCN)c2nccc(C)c12 (centres undefined) | 1 | 0 | 5 | 3 | – | – | – | 5 | 5 | 5 | – | 11 | – | Cures/no. of animals [30]: 2; Toxic deaths [21]: 4
13 | COc1cc(NC(C)CCCN)c2nccc(C)c2c1OCC1CCCCC1 (centres undefined) | – | – | 4 | 3 | 1 | 9.2 | 7.8 | – | 4 | 5 | – | – | – | Cures/no. of animals [28]: 2; Cures/no. of animals [23]: 1; Cures/no. of animals [15]: 0; Cures [5]: 1; Cures/no. of animals [29]: 0
14 | COc1cc(NC(C)CCCN)c2nc(C)ccc2c1 (centres undefined) | – | – | – | – | – | – | – | – | 1 | 5 | 3.1 | – | 5.5 | Delta MST [25]: 8.3; Delta MST [27]: 7.3
15 | COc1cc(NC(C)CCCN)c2ncccc2c1OCC(F)(F)F (centres undefined) | 1 | – | – | – | – | – | – | – | – | – | – | – | – | Cures/no. of animals [29]: 0
